What all share (assay type): functional, cell-based
A short description of assay [1]: Cytotoxicity against human HL60/TX1000 cells after 72 hrs by MTT assay. Particulars: HL60/TX1000, 72 h. A digest of the protocol: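 HL-60/TX1000 cells (Taxol-resistant HL-60 subline selected by stepwise Taxol exposure; overexpress MDR1/P-glycoprotein) grown in RPMI1640 with 10% FC plus penicillin/streptomycin, split every third day, set to 2 · 10⁵ cells/mL the day before the experiment, and used in exponential growth. Compounds were diluted into medium from 1 mM DMSO stock and tested at various concentrations for 72 h. IC50 was read by […] tetrazolium assay.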
Background: Tetrazolium assays rely on reduction of a dye to a coloured formazan, in cell work by metabolically active cells.

For another assay, the system named is P388. The experiment in a line: Cytotoxicity against mouse P388 cells after 72 hrs […]. As to conditions: P388, 72 h.
Assay [2] in a line: Cytotoxicity against human MDA435 cells after 72 hrs […]. As to conditions: MDA-MB-435, 72 h.
Another assay concerns HL-60. The experiment in a line: Cytotoxicity against human HL60 cells after 72 hrs […]. Particulars: HL-60, 72 h.
A further assay concerns DU-145. The experiment in a line: Cytotoxicity against human DU145 cells after 72 hrs […]. Particulars: DU-145, 72 h.
Assay [3] is described as follows: Cytotoxicity against human MESSA cells after 72 hrs […]. Particulars: MES-SA.
Assay [4] can be described thus: Cytotoxicity against human MESSA/DX5 cells after 72 hrs […]. As to conditions: MES-SA/Dx5, 72 h.

From ChEMBL document CHEMBL1144012, “Indole- and indolizine-glyoxylamides displaying cytotoxicity against multidrug resistant cancer cell lines” (Bioorg Med Chem Lett, 2008) come the findings set out here.

For `Cc1cnc(NC(=O)C(=O)c2cn(Cc3ccc(Cl)cc3)c3ccccc23)s1`, in assay [1], the IC50 (as a rule, the concentration that gives 50% inhibition) was found to be 50 nM. On the same count and under the same terms, to `O=C(Nc1ccon1)C(=O)c1cn(Cc2ccc(Cl)cc2)c2ccccc12` belongs 50 nM. The same measure, in the same setting: to `O=C(Nc1cccc2cccnc12)C(=O)c1cn(Cc2ccc(Cl)cc2)c2ccccc12` belongs more than 10000 nM; to `O=C(Nc1ccno1)C(=O)c1cn(Cc2ccc(Cl)cc2)c2ccccc12`, 50 nM; to `O=C(Nc1ccccn1)C(=O)c1cn(Cc2ccc(Cl)cc2)c2ccccc12`, more than 10000 nM. The same measure, in the same setting: as for `Cc1cc(NC(=O)C(=O)c2cc(Cc3ccc(Cl)cc3)n3ccccc23)sn1`, the figure is 60 nM; as for `O=C(Nc1nncs1)C(=O)c1cn(Cc2ccc(Cl)cc2)c2ccccc12`, 100 nM; as for `Cc1nsc(NC(=O)C(=O)c2cn(Cc3ccc(Cl)cc3)c3ccccc23)c1Cl`, 5000 nM. `Cc1ccc2cc(NC(=O)C(=O)c3cn(Cc4ccc(Cl)cc4)c4ccccc34)ccc2n1` came in with an IC50 in assay [1] of 500 nM. Same read-out and setting: as for `O=C(Nc1noc2ccccc12)C(=O)c1cn(Cc2ccc(Cl)cc2)c2ccccc12`, the figure is more than 10000 nM; as for `Cc1cc(NC(=O)C(=O)c2cn(Cc3ccc(Cl)cc3)c3ccccc23)sn1`, 10 nM. Same read-out and setting: to `NC(=O)c1ccc(NC(=O)C(=O)c2cn(Cc3ccc(Cl)cc3)c3ccccc23)nc1` belongs 50 nM; to `Cc1cc(NC(=O)C(=O)c2cn(Cc3ccc(Cl)cc3)c3ccccc23)no1`, 50 nM; to `CSc1nnc(NC(=O)C(=O)c2cn(Cc3ccc(Cl)cc3)c3ccccc23)s1`, 1000 nM. In assay [1], `O=C(Nc1cccnc1)C(=O)c1cn(Cc2ccc(Cl)cc2)c2ccccc12` had an IC50 of 6000 nM.

`C[n+]1ccc(NC(=O)C(=O)c2cn(Cc3ccc(Cl)cc3)c3ccccc23)cc1` displayed an IC50 in assay [1] of more than 10000 nM. On the same count and under the same terms, as for `CC(C)(C)c1csc(NC(=O)C(=O)c2cn(Cc3ccc(Cl)cc3)c3ccccc23)n1`, the figure is 5000 nM. Still for that read-out and setting: to `Cc1cc(NC(=O)C(=O)c2cn(Cc3ccc(Cl)cc3)c3ccccc23)on1` belongs 50 nM. With `O=C(Nc1ccc2ncccc2c1)C(=O)c1cn(Cc2ccc(Cl)cc2)c2ccccc12`, inhibition in assay [1] was half-maximal at 50 nM (IC50). On to `O=C(Nn1cnnc1)C(=O)c1cn(Cc2ccc(Cl)cc2)c2ccccc12`, for which the IC50 in assay [1] was more than 10000 nM. `O=C(Nc1ccncc1)C(=O)c1cn(Cc2ccc(Cl)cc2)c2ccccc12` [INDIBULIN] yielded an IC50 in assay [1] of 50 nM. For `CC(=O)O[C@H]1C(=O)[C@@]2(C)[C@H]([C@H](OC(=O)c3ccccc3)[C@]3(O)C[C@H](OC(=O)[C@H](O)[C@@H](NC(=O)c4ccccc4)c4ccccc4)C(C)=C1C3(C)C)[C@]1(OC(C)=O)CO[C@@H]1C[C@@H]2O` [PACLITAXEL], in the assay with P388, half-maximal inhibition (IC50) required 10 nM.

`Cc1cc(NC(=O)C(=O)c2cc(Cc3ccc(C#N)cc3)n3ccccc23)sn1` [ROSABULIN]: the IC50 in assay [1] worked out at 20 nM; in assay [2], 50 nM; in the assay on HL-60 it was 50 nM; in the assay on P388, 10 nM; in the assay with DU-145 it was 50 nM; in assay [3], 10 nM. For the same compound, in assay [4], the concentration for half-maximal inhibition (IC50) came to 50 nM.
